PubChem BioAssay AID602246 (The Scripps Research Institute Molecular Screening Center, 2012)
Values without a mark were called inactive. Active and inactive are the calls of the source.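 How the source made its calls: active means t-test against the solvent control gives p below 0.05 and normalized ATPase activity falls by at least 10%; inactive means the rest.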

Assay: RTF inhibitors lowering myofibrillar ATP hydrolysis – biochemical, absorbance, porcine cardiac myofibrils, powder samples, mechanism study for cardiac RTF inhibitor project, late-stage follow-up (AID 602246)
Conditions: ATPase Pi absorbance 660 nm, at 10 µM, active compounds read low
Summary of the method: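 material = porcine cardiac myofibrils | benchmarks = DMSO wells | measure = ATPase activity ratio, compound-well mean over DMSO-well mean | reagent = 3.02 mM ATP, EC50 calcium | timing = 5 min compound preincubation, then 7 min ATPase reaction, 25 °C | measured by = phosphate absorbance at 660 nm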

| Structure (SMILES) | normalized ATPase activity |
| --- | --- |
| COc1cccc2c1NC(C(=O)O)C1CC=CC21 (stereo not given) | 1.03 |
| O=C(O)c1ccc2nc(-c3ccco3)c(-c3ccco3)nc2c1 | 1.03 |
| O=C(O)c1cccc(-n2cccc2/C=C2/NC(=O)N(c3ccc(Cl)cc3)C2=O)c1 | 0.975 |
| NCCCCCCNS(=O)(=O)c1cccc2c(Cl)cccc12 | 0.854 (active) |
| O=C(O)c1ccc2c(c1)[C@@H]1C=CC[C@@H]1[C@H](c1ccccn1)N2 | 0.982 |
